One block for each compound: values may come before it. The source made the active and inactive calls. The calls are words filed in the database; no cut-off is given here.
Assays:
R2 [1] = assay: Cytotoxicity against chinese hamster R2 cells expressing human PCFT4 after 96 hrs by CellTitre-Blue fluorescence assay; assay type: functional, cell-based, Cricetulus griseus; conditions: R2, 96 h
[2] = Cytotoxicity against chinese hamster R2(VC) cells after 96 hrs by CellTitre-Blue fluorescence assay; assay type: functional, cell-based; conditions: Cricetulus griseus
In short: (§1)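 CHO sublines were grown in FF-RPMI/DFBS; transfectants were maintained with G418. Cells were exposed to antifolate (0–1 μM) for 96 h at 37 °C with 2 nM LCV (RT16) or 25 nM LCV (R2/PCFT4). PC43-10 cells were grown in standard RPMI1640/DFBS instead. FRα specificity was tested by adding 200 nM folic acid. Viable cells were read by CellTiter-Blue fluorescence (ex 560/em 590), and IC50 was taken from dose–response curves; means of 3–10 experiments.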

[3] = Cytotoxicity against chinese hamster RT16 cells expressing human FRalpha after 96 hrs by CellTitre-Blue fluorescence assay in presence of folic acid; assay type: functional, cell-based; conditions: Cricetulus griseus, RT16, 96 h; in short: as §1
R2 [4] = assay: Cytotoxicity against chinese hamster R2 cells after 96 hrs by CellTitre-Blue fluorescence assay; conditions: Cricetulus griseus, R2, 96 h
KB [5] = assay: Cytotoxicity against human KB cells expressing human RFC/FRalpha/PCFT after 96 hrs by CellTitre-Blue fluorescence assay; assay type: functional, cell-based
In short: (§2)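 KB cells were grown in FF-RPMI with DFBS and 2 nM LCV, exposed to antifolate (0–1 μM) for 96 h at 37 °C, and read by CellTiter-Blue fluorescence. IC50 was taken from dose–response curves relative to untreated cells. Protection arms added adenosine 60 μM, thymidine 10 μM, AICA 320 μM, or folic acid 200 nM. Means of 3–10 experiments.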

KB [6] = assay: Cell cycle arrest in human KB cells assessed as accumulation at G2/M phase at 1 uM after 96 hrs by propidium iodide staining-based flow cytometry (reference value: 13.2%); assay type: functional
KB [7] = assay: Cytotoxicity against human KB cells expressing human RFC/FRalpha/PCFT after 96 hrs by CellTitre-Blue fluorescence assay in presence of folic acid; assay type: functional, cell-based; in short: as §2
KB [8] = assay: Induction of apoptosis in human KB cells assessed as necrotic cells at 1 uM after 96 hrs by Annexin V-FITC/7-AAD staining-based flow cytometry (RVB = 7.80%); assay type: functional
KB [9] = assay: Cell cycle arrest in human KB cells assessed as accumulation at G1/G0 phase at 1 uM after 96 hrs by propidium iodide staining-based flow cytometry (reference value: 67.4%); assay type: functional
KB [10] = assay: Cell cycle arrest in human KB cells assessed as accumulation at sub-G1 phase at 1 uM after 96 hrs by propidium iodide staining-based flow cytometry (reference value: 3.5%); assay type: functional
[11] = Cytotoxicity against chinese hamster PC43-10 cells expressing human RFC after 96 hrs by CellTitre-Blue fluorescence assay; assay type: functional, cell-based; conditions: Cricetulus griseus, PC43-10, 96 h; in short: as §1
KB [12] = assay: Cytotoxicity against human KB cells expressing human RFC/FRalpha/PCFT assessed as depletion of ATP pools at 1 uM after 24 hrs by ion-pair HPLC analysis; assay type: functional
In short: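 KB cells in FF-RPMI/10% DFBS with 2 mM glutamine and 2 nM LCV were exposed to 1 μM drug for 24 h. They were trypsinized and washed, and nucleotides were extracted. ATP was quantified by reversed-phase ion-pair HPLC on a C18 column. Results are means ± standard errors.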

KB [13] = assay: Induction of apoptosis in human KB cells assessed as viable cells at 1 uM after 96 hrs by Annexin V-FITC/7-AAD staining-based flow cytometry (RVB = 89.6%); assay type: functional; conditions: read-out: Activity
KB [14] = assay: Cytotoxicity against human KB cells expressing human RFC/FRalpha/PCFT after 96 hrs by CellTitre-Blue fluorescence assay in presence of adenosine/AICA/thymidine; assay type: functional, cell-based; in short: as §2
KB [15] = assay: Cell cycle arrest in human KB cells assessed as accumulation at S phase at 1 uM after 96 hrs by propidium iodide staining-based flow cytometry (reference value: 15.9%); assay type: functional
KB [16] = assay: Induction of apoptosis in human KB cells assessed as late apoptotic cells at 1 uM after 96 hrs by Annexin V-FITC/7-AAD staining-based flow cytometry (reference value: 2.09%); assay type: functional
KB [17] = assay: Cell cycle arrest in human KB cells assessed as accumulation at G1/G0 phase at 1 uM after 48 hrs by propidium iodide staining-based flow cytometry relative to control; assay type: functional
KB [18] = assay: (§3) Inhibition of GARFTase in human KB cells assessed as incorporation of [14C]-glycine into [14C]-formyl GAR incubated 30 mins prior to [14C]-glycine addition measured after 16 hrs by radiometric assay in presence of azaserin; assay type: cell-based
In short: (§4)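 KB cells were preincubated 1 h in folate- and glutamine-free medium with 2 nM LCV and a range of drug concentrations. Azaserine (4 μM final) was added for 30 min, then 2 mM glutamine and [14C(U)]glycine (0.1 mCi/L) for 16 h at 37 °C. TCA extracts were ether-washed and run on AG1×8 anion exchange. [14C]formyl GAR was measured per mg protein, and IC50 was set against DMSO controls; three experiments.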

[19] = as §3; assay type: cell-based; in short: as §4
KB [20] = assay: Cytotoxicity against human KB cells expressing human RFC/FRalpha/PCFT after 96 hrs by CellTitre-Blue fluorescence assay in presence of thymidine/adenosine; assay type: functional, cell-based; in short: as §2
[21] = Cytotoxicity against chinese hamster RT16 cells expressing human FRalpha after 96 hrs by CellTitre-Blue fluorescence assay; assay type: functional, cell-based; conditions: Cricetulus griseus, RT16, 96 h; in short: as §1
KB [22] = assay: Induction of apoptosis in human KB cells assessed as early apoptotic cells at 1 uM after 96 hrs by Annexin V-FITC/7-AAD staining-based flow cytometry (reference value: 0.485%); assay type: functional
KB [23] = assay: Cytotoxicity against human KB cells at 10 mM after 96 hrs by CellTitre-Blue fluorescence assay; assay type: functional; conditions: read-out: GI
In short: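 KB cells were exposed for 96 h at 37 °C to metformin (0–10 mM) or AICA (0–2 mM) in FF-RPMI/DFBS with 2 nM LCV. Growth was read by CellTiter-Blue fluorescence relative to drug-free cells.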

[24] = target: Bifunctional purine biosynthesis protein ATIC (Homo sapiens) (UniProt P31939); assay: Inhibition of AICARFTase in human KB cells assessed as phosphorylated AMPK at 10 mM after 48 hrs by Western blot analysis; assay type: cell-based
Sequence of Bifunctional purine biosynthesis protein ATIC (Homo sapiens) (P31939 whole entry, looked up): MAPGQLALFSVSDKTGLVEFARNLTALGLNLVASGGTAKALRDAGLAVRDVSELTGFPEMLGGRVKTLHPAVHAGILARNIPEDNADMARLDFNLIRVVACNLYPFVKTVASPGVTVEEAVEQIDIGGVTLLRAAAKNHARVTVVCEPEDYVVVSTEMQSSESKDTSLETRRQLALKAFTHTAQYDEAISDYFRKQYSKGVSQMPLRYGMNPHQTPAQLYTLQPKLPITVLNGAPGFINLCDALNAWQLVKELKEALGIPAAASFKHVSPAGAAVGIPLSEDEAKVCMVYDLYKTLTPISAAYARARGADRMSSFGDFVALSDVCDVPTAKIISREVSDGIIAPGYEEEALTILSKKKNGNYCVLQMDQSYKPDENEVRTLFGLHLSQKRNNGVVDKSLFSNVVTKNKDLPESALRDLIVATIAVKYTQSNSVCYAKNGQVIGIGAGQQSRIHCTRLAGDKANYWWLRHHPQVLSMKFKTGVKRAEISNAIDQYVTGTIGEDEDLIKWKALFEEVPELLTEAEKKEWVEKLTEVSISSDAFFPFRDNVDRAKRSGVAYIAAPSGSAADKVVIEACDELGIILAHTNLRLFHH
In short: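 KB cells were treated for 48 h with 10 μM thymidine, or with AMPK activators (metformin 10 mM, AICA 1 mM, AICAR 1 mM) against a water/DMSO vehicle. Cells were sonicated in 10 mM Tris-HCl pH 7.0 with protease/phosphatase inhibitors. 90 μg protein was run on 4–20% SDS gels and blotted for phospho-AMPK, total AMPK and β-actin, with infrared detection.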

KB [25] = assay: Cytotoxicity against human KB cells expressing human RFC/FRalpha/PCFT after 96 hrs by CellTitre-Blue fluorescence assay in presence of adenosine; assay type: functional, cell-based; in short: as §2
KB [26] = assay: Cytotoxicity against human KB cells expressing human RFC/FRalpha/PCFT after 96 hrs by CellTitre-Blue fluorescence assay in presence of AICA; assay type: functional, cell-based; in short: as §2
KB [27] = assay: Cytotoxicity against human KB cells expressing human RFC/FRalpha/PCFT after 96 hrs by CellTitre-Blue fluorescence assay in presence of thymidine; assay type: functional, cell-based; in short: as §2
[28] = target: Folate receptor alpha (Homo sapiens) (UniProt P15328); assay: Displacement of [3H]folic acid from human FRalpha expressed in chinese hamster RT16 cells after 15 mins by scintillation counting analysis; assay type: cell-based
Sequence of Folate receptor alpha (Homo sapiens) (P15328 25-234 limits assumed): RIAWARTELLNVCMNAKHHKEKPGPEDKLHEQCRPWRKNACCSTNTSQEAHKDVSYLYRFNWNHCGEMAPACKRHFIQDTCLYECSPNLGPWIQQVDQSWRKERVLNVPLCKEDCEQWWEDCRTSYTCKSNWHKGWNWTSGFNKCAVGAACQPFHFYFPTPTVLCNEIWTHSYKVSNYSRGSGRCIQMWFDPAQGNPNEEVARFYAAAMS
In short: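 FRα-expressing RT16 CHO cells (~1.5 × 10^6) were grown as monolayers. Bound folates were stripped with ice-cold acetate buffer (pH 3.5), then neutralised with HEPES-buffered saline (pH 7.4). Cells were then competed with [3H]folic acid against graded unlabelled ligand. Bound label read by scintillation, normalised to Folin-phenol protein (pmol/mg). Relative affinity = inverse molar ratio for 50% displacement, folic acid set at 1. Three experiments.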

[29] = target: T1, Reduced folate transporter (Homo sapiens) (UniProt P41440); assay: Inhibition of human RFC expressed in chinese hamster PC43-10 cells assessed as reduction of [3H]MTX uptake at 10 uM after 48 hrs by scintillation counting analysis relative to control; assay type: cell-based
T1 sequence (whole entry): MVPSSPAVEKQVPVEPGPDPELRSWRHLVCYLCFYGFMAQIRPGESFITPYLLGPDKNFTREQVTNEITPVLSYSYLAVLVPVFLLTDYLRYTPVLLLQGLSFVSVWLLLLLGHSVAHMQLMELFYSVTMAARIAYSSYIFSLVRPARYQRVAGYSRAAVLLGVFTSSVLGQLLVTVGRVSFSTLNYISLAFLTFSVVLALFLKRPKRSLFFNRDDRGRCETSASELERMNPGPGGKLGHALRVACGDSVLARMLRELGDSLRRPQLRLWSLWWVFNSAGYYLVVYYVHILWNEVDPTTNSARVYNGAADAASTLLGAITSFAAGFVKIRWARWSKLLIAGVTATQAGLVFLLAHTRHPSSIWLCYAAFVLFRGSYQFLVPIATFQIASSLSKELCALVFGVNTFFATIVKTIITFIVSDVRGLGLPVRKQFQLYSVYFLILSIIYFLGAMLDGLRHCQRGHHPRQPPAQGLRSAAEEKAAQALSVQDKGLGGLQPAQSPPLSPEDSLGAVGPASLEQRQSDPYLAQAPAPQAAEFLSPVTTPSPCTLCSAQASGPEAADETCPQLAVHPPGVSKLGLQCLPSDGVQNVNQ
In short: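 PC43-10 CHO cells expressing human RFC (~1.5 × 10^6) were seeded 48 h before assay. Uptake of 0.5 μM [3H]MTX was run in Hank's balanced salts for 2 min at 37 °C, with or without 10 μM unlabelled inhibitor, and stopped with ice-cold PBS. Cells were dissolved in 0.5 N NaOH, counted by scintillation and normalised to Folin-phenol protein (pmol/mg). RFC-null R2 cells gave baseline. Three experiments.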

Compound: Nc1nc2[nH]c(CCCCCc3ccc(C(=O)N[C@@H](CCC(=O)O)C(=O)O)cc3)cc2c(=O)[nH]1
IC50 (R2 [1]): > 1000 nM
IC50 [2]: > 1000 nM

Compound: Nc1nc2[nH]cc(CCCCCCc3ccc(C(=O)N[C@@H](CCC(=O)O)C(=O)O)cc3)c2c(=O)[nH]1
IC50 (R2 [1]): > 1000 nM
IC50 [3]: > 1000 nM
IC50 [2]: > 1000 nM
IC50 (R2 [4]): > 1000 nM

Compound: Cc1nc(=O)c2cc(CN(C)c3ccc(C(=O)N[C@@H](CCC(=O)O)C(=O)O)s3)ccc2[nH]1 [RALTITREXED]
IC50 [2]: > 1000 nM

Compound: Nc1nc2[nH]cc(CCc3ccc(C(=O)N[C@@H](CCC(=O)O)C(=O)O)cc3)c2c(=O)[nH]1 [PEMETREXED]
IC50 (KB [5]): 9.94 nM
Activity (KB [6]): 7.5%
IC50 (KB [7]): 690 nM
Activity (KB [8]): 0.271%
Activity (KB [9]): 47.8%
Activity (KB [10]): 17.3%
IC50 [11]: 30.6 nM
inhibition at 1 µM (KB [12]): 60%
IC50 [3]: > 1000 nM
IC50 [2]: > 1000 nM
viability at 1 µM (KB [13]): 64.6%
Activity (KB [14]): Active
Activity (KB [15]): 27.5%
Activity (KB [16]): 4.56%
Activity (KB [17]): Active
inhibition (KB [18]): Dose-dependent effect
IC50 [19]: 11.7 nM
Activity (KB [20]): inactive
IC50 [21]: 18.2 nM
Activity (KB [22]): 30.6%
IC50 (R2 [4]): > 1000 nM

inhibition [24]: inactive
Compound: CN(C)C(=N)NC(=N)N [METFORMIN]
inhibition of growth at 10000 µM (KB [23]): 32%

Compound: Nc1nc2[nH]cc(CCCc3ccc(C(=O)N[C@@H](CCC(=O)O)C(=O)O)cc3)c2c(=O)[nH]1
Activity (KB [25]): inactive
Activity (KB [26]): Active
IC50 [3]: > 1000 nM
IC50 [2]: > 1000 nM
Activity (KB [27]): Active
IC50 (R2 [4]): > 1000 nM

Compound: Nc1nc2[nH]c(CCCCc3ccc(C(=O)N[C@@H](CCC(=O)O)C(=O)O)cc3)cc2c(=O)[nH]1
Activity [28]: Active
Activity (KB [6]): 1.2%
Activity (KB [8]): 0.748%
Activity (KB [9]): 22.3%
Activity (KB [10]): 45.1%
IC50 [2]: > 1000 nM
viability at 1 µM (KB [13]): 35%
Activity (KB [15]): 31.4%
inhibition [29]: < 25%
Activity (KB [16]): 28.8%
inhibition (KB [18]): Dose-dependent effect
IC50 [19]: 5.71 nM
Activity (KB [22]): 35.5%

— ChEMBL document CHEMBL3102834, “Discovery of 5-substituted pyrrolo[2,3-d]pyrimidine antifolates as dual-acting inhibitors of glycinamide ribonucleotide formyltransferase and 5-aminoimidazole-4-carboxamide ribonucleotide formyltransferase in de novo purine nucleotide biosynthesis: implications of inhibiting …” (J Med Chem, 2013)
